# Screening results as filed in PubChem BioAssay.
# Most compounds without a hit are left out; they make up all but 1.7% or so of the library.
# LMPTP block: blocks human LMPTP phosphatase; inhibition, % at 20 µM; AID 651560; recombinant LMPTP-A, OMFP fluorogenic substrate, fluorescence intensity; 360,000 compounds, 0.22% hits;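 active = compounds that cut the enzyme signal by at least half of the control window in the single-dose screen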;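 also: plate controls were DMSO wells with enzyme plus substrate for no effect and substrate without enzyme for full effect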
#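 Test system: LMPTP-A phosphatase enzyme. Amount: LMPTP-A at 0.625 nM final in the reaction. Reagent: OMFP substrate, 400 µM final. Times: 50 min at room temperature. Signal: endpoint fluorescence intensity from OMFP dephosphorylation. Read-out basis: % inhibition. Benchmarks: no-enzyme and uninhibited controls.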
# STEP inh: blocks human striatal-enriched tyrosine phosphatase | recombinant STEP, OMFP fluorogenic substrate, fluorescence | 360,000 compounds, 0.25% hits | inhibition, % at 20 µM;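 active = inhibition at 20 µM, scaled per plate between control wells, above about 37%, limit read from the data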;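 also: 0% = DMSO with enzyme and substrate and 100% = substrate only without enzyme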
#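 Material: STEP (striatal-enriched tyrosine phosphatase) enzyme, cell-free | Medium: 50 mM Bis-Tris pH 6.0 with 2.5 mM DTT and 0.005% Tween 20 | Read-out: Percent inhibition scaled to no-enzyme and uninhibited-enzyme controls, plate-pattern corrected | Signal: Fluorescence read at 480 nm ex / 540 nm em | Times: 20 min reaction, room temperature, in the dark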
# DNMT1 inh: blocks human DNA methyltransferase DNMT1. P26358. DNMT1 molecular beacon, Hinp1I cleavage, fluorescence. inhibition (reported as % activation of signal), % at 10 µM. 360,000 compounds, 0.83% hits. AID 588458; in the data active = inhibition above about 50%
# SUMO1-SIM PPI: modulators of human SUMO1-mediated protein-protein interactions; P63165; SUMO1 binding to a labelled peptide, TR-FRET, 1 h; inhibition, % at 20 µM; 360,000 compounds, 0.33% hits; in the data active = inhibition above about 37%
# Scp-1 inhibitor: Scp-1 (human) phosphatase inhibition. Q9GZU7. Recombinant Scp1, phosphopeptide, malachite green phosphate absorbance. inhibition, % at 20 µM. 340,000 compounds, 0.88% hits. AID 493091;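 active = inhibition above about 50% at 20 µM, limit read from the data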;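 also: plate controls were DMSO wells with enzyme for no effect and wells lacking enzyme for full effect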
#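 Times: enzyme reaction 45 min at room temperature, colour 5 min, stabilisation 30 min. Material: SCP-1 catalytic fragment, aa 76-261. Medium: Acidic Tris acetate buffer with magnesium and detergent. Signal: colorimetric free-phosphate detection, absorbance 630 nm. Read-out basis: % inhibition of SCP-1 phosphate liberation. Reagent: Phosphorylated 17-residue peptide substrate.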
# Scp1 confirm: Scp-1 (human) inhibition, single-dose confirmed | shares compounds with Scp-1 inhibitor | inhibition, % at 20 µM | AID 540281 | 2,500 compounds, 61% hits | recombinant SCP-1 catalytic domain, phosphate release, malachite green absorbance;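 also: plate controls were DMSO with enzyme for no effect and buffer wells lacking enzyme for full effect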
# Scp-1 MG ctr: counter-screen for Scp-1 inhibitors: colorimetric interference | shares compounds with Scp-1 inhibitor | Colorimetric interference counterscreen, malachite green absorbance 630 nm | apparent inhibition (interference), % at 20 µM | 2,500 tested, under 10 active | AID 540313;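 also: compounds added after enzyme reaction finished so only phosphate colour detection is probed; plate controls were DMSO wells with completed Scp-1 reaction for no effect and substrate wells lacking enzyme for full effect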
# Scp1 DSF: validation of human Scp-1 inhibitors by thermal shift binding; shares compounds with Scp-1 inhibitor; Recombinant SCP1, Sypro Orange thermal shift Tm; thermal shift relative to vanadate control, % at 40 µM; 1,500 compounds, 25% hits;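 active = substances whose mean melting-temperature shift, as a percentage of the reference inhibitor's shift, reaches about 5.3%, limit read from the data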;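 also: 0% = Tm of DMSO wells and 100% = Tm with sodium orthovanadate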
# DNMT1 confirm: DNMT1 inhibition confirmation, single concentration; 2,300 compounds, 8% hits; inhibition, % at 10 µM; DNMT1 molecular beacon HinP1I cleavage, fluorescence; shares compounds with DNMT1 inh;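 active = average inhibition of at least 30% in the single-concentration confirmation test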
# DNMT1 interf: shows spectral interference in the DNMT1 beacon assay. shares compounds with DNMT1 inh. DNMT1 molecular beacon spectral interference counterscreen, fluorescence 485/520. activation (fluorescence interference), % at 10 µM. 2,300 compounds, 1% hits. AID 602387;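 active = activation of at least 30% at 10 µM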;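 also: DNMT1 catalytic domain with a HinP1I cleavage step and a FAM/dabcyl DNA beacon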
# * marks the source's active call; other numbers are inactive results; · = no result shown.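 The calls were made as follows, unless noted: active = inhibition of at least 30% at 20 µM; inactive = the rest.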
SMILES,LMPTP block,STEP inh,DNMT1 inh,SUMO1-SIM PPI,Scp-1 inhibitor,Scp1 confirm,Scp-1 MG ctr,Scp1 DSF,DNMT1 confirm,DNMT1 interf
Cc1cc(-c2ccccc2)nc2c(Br)c(C(=O)O)nn12,2,13,52*,5,95*,61*,-19,8.2*,2,5
CCOc1ccc(CCNC(=O)C2CC(C)=CCC2C(=O)O)cc1OCC (stereo not drawn),-1,19,53*,56*,87*,58*,-14,-19,3,3
O=c1c2c(nc3cc(-c4ccccc4Cl)[nH]n13)CCS2,33,5,77*,12,64*,12,-9,·,1,2
O=C(CCNS(=O)(=O)c1cccc(Cl)c1)OCC(=O)N1CCN(C(=O)c2ccco2)CC1,-1,1,-2,1,17,·,·,·,·,·
CC(=O)Oc1ccc(Cn2c(C)c(C(=O)NCc3cccc(C(F)(F)F)c3)sc2=O)cc1,1,-1,0,0,·,·,·,·,·,·
O=C(Nc1cccc(-c2csc(Nc3ccccc3)n2)c1)c1ccccc1,6,-1,-36,2,6,·,·,·,·,·
Cc1ccc(S(=O)(=O)NCCC(=O)OCc2ccc([N+](=O)[O-])cc2)cc1C,0,4,2,-12,-8,·,·,·,·,·
CC(C)NC(=O)c1cccc2c(-c3ccc(F)c(F)c3)coc12,1,2,4,14,·,·,·,·,·,·
O=C1NN(c2ccccc2)C(=O)/C1=C/c1ccc(-c2ccc(Cl)c(C(=O)O)c2)o1,9,18,85*,20,70*,62*,-8,14*,12,0
COC(=O)c1cc(NC(=O)Cc2cccs2)cc(C(=O)OC)c1,48,21,58*,3,76*,65*,-18,6.3*,7,-2
CCOc1cccc(=O)c2c(C)n(-c3ccc(C(=O)O)cc3)c(C)c12,3,31,94*,41*,60*,55*,-4,15*,2,0
Cc1cc(C(=O)O)ccc1-c1ccc(/C=C2\NC(=O)N(Cc3ccc(F)cc3)C2=O)o1,9,9,64*,29,73*,65*,-6,9.4*,20,0
COc1cc(NS(=O)(=O)c2ccc(NS(=O)(=O)c3ccc(NC(C)=O)cc3)cc2)nc(OC)n1,-3,1,2,7,-8,·,·,·,·,·
CS(=O)(=O)c1ccc(-c2sc3ccccc3c2C(=O)N2CCN(c3ccc(F)cc3)CC2)cc1,6,-3,60*,-1,68*,63*,-10,4,10,1
COC(=O)N/N=C/c1ccc(OC(=O)/C=C/c2ccco2)cc1,5,6,53*,-12,56*,9,-21,·,3,6
CCOc1ccc(N=C2NC(=O)S/C2=C\c2ccc(OC)cc2)cc1,44,16,64*,-4,61*,78*,-3,3,3,4
Cc1ccnn1Cc1cc(C(=O)O)c2ccccc2n1,-2,-2,1,0,-5,·,·,·,·,·
Cc1cccc(N2CCN(C(=O)CCS(=O)(=O)c3ccc(Br)cc3)CC2C)c1 (stereo not drawn),0,3,70*,0,84*,74*,-6,-1,1,-1
CCOC(=O)c1c(NC(=O)COC(=O)c2cnccn2)sc(C(=O)NC)c1C,-1,2,1,-1,1,·,·,·,·,·
CC(C)(C)OC(=O)C[C@@H]1C/C=C\C[C@@H](CC(=O)NCCO)C(=O)NC[C@@H](c2ccccc2)OC1=O,16,9,2,6,-2,·,·,·,·,·
